{"data": "Measured values from different studies", "target": "NT-3 growth factor receptor (NTRK3, Homo sapiens, UniProt Q16288)", "note": "Compare with care: the assays were run in different laboratories."}
{"SMILES": "C[C@@]1(Cc2ccc(C#N)cc2)C(=O)N(c2cc(Cl)cc(Cl)c2)c2ncc(C(=O)NC3(c4nc(C5CCC5)no4)CC3)n21", "test": "cell-free assay, competition with immobilised ligand", "setting": "1 µM", "quantity": "remaining binding", "result": "100%"}
{"SMILES": "Cc1cnc(NC2CCOCC2)nc1-n1cnc(C(=O)NC(CN)c2cc(F)cc(Cl)c2)c1 (stereo not shown)", "test": "enzyme activity, inhibitor, radiometric", "setting": "1 µM", "quantity": "remaining activity", "result": "93%"}
{"SMILES": "O=C(Nc1cccc(C(=O)Nc2ccc3[nH]ncc3c2)c1)Nc1cccc(C(F)(F)F)c1", "test": "enzyme activity, inhibitor, FRET", "setting": "1 µM", "quantity": "inhibition", "result": "26.6%"}
{"SMILES": "N#CCCc1ccc2c(c1)-c1[nH]c3ccc([N+](=O)[O-])cc3c1CC(=O)N2", "test": "cell-free assay", "setting": "0.5 µM", "quantity": "remaining signal", "result": "61.2%"}
{"SMILES": "Cc1ccc(C(=O)Nc2ccc(CN3CCN(C)CC3)c(C(F)(F)F)c2)cc1C#Cc1cnc2cccnn12", "test": "cell-free assay", "setting": "23.5 nM", "quantity": "remaining signal", "result": "26%"}
{"SMILES": "Cc1ccc(C(=O)NCc2ccsc2)cc1C#Cc1cn(C(C)C)c2ncnc(N)c12", "test": "enzyme activity, inhibitor", "setting": "1 µM", "quantity": "activity vs control", "result": "29%"}
{"SMILES": "O=C(Nc1ccc(F)cc1)Nc1cccc(C(=O)Nc2ccc3[nH]ncc3c2)c1", "test": "enzyme activity, inhibitor, FRET", "setting": "1 µM", "quantity": "inhibition", "result": "13%"}
{"SMILES": "Clc1ccc(Nc2nnc(Cc3ccncc3)c3ccccc23)cc1", "test": "cell-free assay", "setting": "0.5 µM", "quantity": "remaining signal", "result": "92.7%"}
{"SMILES": "O=C(Nc1ccc(C(F)(F)F)cc1)Nc1cccc(C(=O)Nc2ccc3[nH]nc(-c4ccccc4)c3c2)c1", "test": "enzyme activity, inhibitor, FRET", "setting": "1 µM", "quantity": "inhibition", "result": "12.9%"}
{"SMILES": "Cc1c[nH]c2nccc(Oc3c(F)cc(Nc4cc(Cl)nc(N)n4)cc3F)c12", "test": "cell-free assay, competition with immobilised ligand", "setting": "0.1 µM", "quantity": "remaining binding", "result": "86%"}
{"SMILES": "O=C(Nc1ccc2[nH]ncc2c1)c1cccc(NC(=S)Nc2cc(C(F)(F)F)cc(C(F)(F)F)c2)c1", "test": "enzyme activity, inhibitor, FRET", "setting": "1 µM", "quantity": "inhibition", "result": "11.8%"}
{"SMILES": "Cc1c(C(=O)O)cc(-c2ccc(C3CCNCC3)cc2)c2ccc(-c3ccc(C(F)(F)F)cc3)cc12", "test": "cell-free assay, competition with immobilised ligand", "setting": "1 µM", "quantity": "remaining binding", "result": "100%"}
{"SMILES": "COc1cc(Cl)c(C(=O)N[C@@H](CN[C@H]2CC[C@@H](N)CC2)Cc2ccc(C#N)cc2)cc1-c1ccc(CN[C@H](C)c2ccc(C)cc2)o1", "test": "enzyme activity, inhibitor", "setting": "1 µM", "quantity": "remaining activity", "result": "96%"}
{"SMILES": "COCCOc1nc(-c2ccc(Cl)nc2)nc2c1CN(C(=O)c1ncn3ccccc13)CC2", "test": "cell-free assay, competition with immobilised ligand", "setting": "0.1 µM", "quantity": "remaining binding", "result": "100%"}
{"SMILES": "COc1cc2c(Nc3ccc(Br)cc3F)ncnc2cc1OCC1CCN(C)CC1", "test": "cell-free assay", "setting": "0.5 µM", "quantity": "remaining signal", "result": "72.2%"}
{"SMILES": "CC(C)(C)c1nc2c(s1)c1nc(N)ncc1c1ccc(NS(=O)(=O)c3c(F)cccc3F)c(F)c12", "test": "enzyme activity, inhibitor, radiometric", "setting": "1 µM", "quantity": "remaining activity", "result": "82%"}
{"SMILES": "N#CC1(c2ccccn2)CCN(Cc2cc(C(=O)N3CCCC3)c(=O)n3ccccc23)CC1", "test": "cell-free assay, competition with immobilised ligand", "setting": "1 µM", "quantity": "remaining binding", "result": "100%"}
{"SMILES": "O=C(Nc1ccc(Cl)cc1)Nc1cccc(C(=O)Nc2ccc3[nH]ncc3c2)c1", "test": "enzyme activity, inhibitor, FRET", "setting": "1 µM", "quantity": "inhibition", "result": "15.4%"}
{"SMILES": "O=C(O)[C@H]1[C@H](Cn2nnc3ccccc3c2=O)CC[C@@H]1C(=O)c1ccc(OCCC2CCOCC2)cc1", "test": "cell-free assay, competition with immobilised ligand", "setting": "1 µM", "quantity": "remaining binding", "result": "82%"}
{"SMILES": "O=C(Nc1cccc(Cl)c1)Nc1cccc(C(=O)Nc2ccc3[nH]ncc3c2)c1", "test": "enzyme activity, inhibitor, FRET", "setting": "1 µM", "quantity": "inhibition", "result": "19.7%"}
{"SMILES": "Cc1noc([C@H]2C[C@@H](c3ccc(C(F)(F)F)cc3)CN(C(=O)N3CCS(=O)(=O)C3)C2)n1", "test": "cell-free assay, competition with immobilised ligand", "setting": "1 µM", "quantity": "remaining binding", "result": "100%"}
{"SMILES": "O=C(Nc1ccc2[nH]ncc2c1)c1cccc(NC(=S)Nc2ccc(F)cc2F)c1", "test": "enzyme activity, inhibitor, FRET", "setting": "1 µM", "quantity": "inhibition", "result": "12.5%"}
{"SMILES": "O=C1Nc2ccc(Cl)cc2C1=Cc1cc(Cl)c(O)c(Cl)c1", "test": "cell-free assay", "setting": "0.5 µM", "quantity": "remaining signal", "result": "44.8%"}
{"SMILES": "O=C(Nc1cccc(C(=O)Nc2ccc3[nH]ncc3c2)c1)Nc1ccccc1C(F)(F)F", "test": "enzyme activity, inhibitor, FRET", "setting": "1 µM", "quantity": "inhibition", "result": "23.7%"}
{"SMILES": "O=C(Nc1cnn(-c2csc(C(=O)NC3COC3)c2)c1)Nc1c(F)cccc1Cl", "test": "enzyme activity, inhibitor", "setting": "5 µM", "quantity": "remaining activity", "result": "38.6%"}
